# Rows were chosen to be rich in hits. Some 3.8% of all compounds tested hit in one or more screens of this group.
# ARNT TACC3 PPI – ARNT/TACC3 interaction disruption. Q9Y6A5. AlphaScreen His-ARNT PAS-B/GST-TACC3 binding, luminescence; TACC3 fragment carries E629A point mutation. inhibition, % at 9.99 µM. actives 0.66% (n = 390,000). AID 623870;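 active = mean inhibition of replicates at least 50% and at least half of replicates each reaching 50%; inconclusive = half or more replicates reach 50% but mean below 50%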;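 note: 0% = complete ARNT plus TACC3 wells and 100% = ARNT alone without TACC3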
# FN deposit inh – fibronectin deposition inhibition; actives 0.086% (n = 350,000); AH1F fibroblasts, Alexa488-fibronectin deposition fluorescence, overnight; inhibition, % at 12.6 µM;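 active = mean inhibition across replicates of 30% or more, regardless of how many single replicates reach that level; inconclusive = mean under 30% yet at least half of replicates reach 30%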;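 note: positive control wells lacked labelled fibronectin entirely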
#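 Schedule: 1 h cell adhesion before compound, then overnight fibronectin incubation; test system: AH1F fibroblast monolayer depositing Alexa488-labelled fibronectin into matrix; quantity: 10000 AH1F cells per well; probe or stimulus: fluorescent fibronectin at 24 nM final; signal: fluorescence, ex 485 nm, em 525 nm; evaluation: percent inhibition as loss of matrix-bound fibronectin fluorescence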
# SIRT5 inh – sirtuin-5 (human) deacylase inhibition; Q9NXA8; Purified SirT5, succinyl-peptide AMC, trypsin-coupled fluorescence; inhibition, % at 15 µM; actives 1.1% (n = 330,000); AID 652115; in the data active = inhibition above about 15%; inconclusive = no clear call, values can overlap the other calls
# Target sequence (Q9NXA8 whole entry, looked up): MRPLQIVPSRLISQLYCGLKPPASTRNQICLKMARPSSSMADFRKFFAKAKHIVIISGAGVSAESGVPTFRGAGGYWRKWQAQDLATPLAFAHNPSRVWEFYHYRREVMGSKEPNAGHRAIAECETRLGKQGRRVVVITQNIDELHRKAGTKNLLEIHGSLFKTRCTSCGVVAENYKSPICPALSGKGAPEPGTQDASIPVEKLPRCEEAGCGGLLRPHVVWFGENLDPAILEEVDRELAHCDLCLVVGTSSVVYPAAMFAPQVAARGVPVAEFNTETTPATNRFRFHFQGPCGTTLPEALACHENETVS
# DENV2 CPE rescue – protects cells from dengue virus 2 cytopathic effect; DENV2-infected cells, cytopathic effect rescue, plate reader; actives 1.7% (n = 350,000); AID 651640; CPE inhibition, % at 9.99 µM; in the data active = CPE inhibition above about 20%, passing the limit was not always enough; inconclusive = no clear call, values can overlap the other calls; tested in BHK-21 cells;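 note: 0% = median of neutral control wells and 100% = median of positive control wells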
# Xi reactivation – activators of X-chromosome reactivation in mouse fibroblasts | activation, % at 7.58 µM | XiGFP mouse fibroblasts, % GFP-positive cells imaging, 3 d; cells co-treated with 5-aza-dC sensitizer; scaled so ellipticine positive control = 100% | actives 0.055% (n = 360,000);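 active = mean normalized replicate activation at least 10% and every replicate at or above 10%; inconclusive = only one of the two criteria met; inactive = mean below 10% and not all replicates reach 10%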;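 note: 0% = median of on-plate neutral control wells and 100% = ellipticine 6 µM median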
#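 System: 68-5-11 XiGFP fibroblast line | Buffer or medium: DMEM containing 5-aza-dC | Compound: Single point | Times: Compounds 3 days, fix/stain 15 min at room temperature | Benchmarks: Positive control ellipticine, 6 µM final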
# FGF22 binding – FGF22 (human) thermal shift binding; Q9HCT0; recombinant FGF22 thermal shift, SYPRO orange fluorescence; percent of sucrose octasulfate shift, DMSO zero; activity (Tm shift, normalised), % at 9.99 µM; actives 1.5% (n = 340,000); AID 651658;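 active = mean Tm shift, scaled 0 neutral to 100 positive control, at about 1.3% or above, every replicate too, limit read from the data; inconclusive = no clear call, values can overlap the other calls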
# Active calls of the source: *; ? = inconclusive; . = no result given.
SMILES,ARNT TACC3 PPI,FN deposit inh,SIRT5 inh,DENV2 CPE rescue,Xi reactivation,FGF22 binding
Cc1noc(C)c1S(=O)(=O)Nc1ccc2c(c1)C(=O)N([C@@H](C)CO)C[C@H](C)[C@@H](CN(C)C(=O)Nc1ccccc1)O2,-3,.,5,21*,-1,0
O=C(Oc1c(CN2CCOCC2)cc(Cl)c2cccnc12)c1ccc(F)cc1,65*,6,.,.,.,.
C[C@@H]1CN([C@H](C)CO)C(=O)c2cccc(NC(=O)c3ccncc3)c2O[C@H]1CN(C)CC1CCCCC1,-8,1,-5,11,0,-1
CN(c1ccccc1)S(=O)(=O)c1cccc(NC(=O)c2cc(=O)c3ccccc3o2)c1,-2,.,-3,-3,0,43*
O=C(NCCc1ccccc1)C1c2ccccc2C(=O)N1Cc1cccs1 (stereo not given),0,0,34*,9,0,0
NS(=O)(=O)c1ccc(F)c(C(=O)O)c1,-6,1,19*,-2,0,0
O=C(Cc1ccc(F)cc1)Nc1nc(-c2ccc(F)c(F)c2)cs1,-1,-5,16*,?,0,0
CC12CC(O)C3C(CCC4=CC(=O)CCC43C)C1CCC2=CCO (stereo not given),-5,-11,.,.,0,43*
COC(=O)c1cn(CC(=O)NCc2ccco2)c2ccccc12,-2,31*,.,.,.,.
N#CC1=C(c2ccccc2)/C(=C/c2ccccc2)OC1=O,-5,.,.,.,.,.
O=C(CSc1nc2ccccc2o1)Nc1nc2ccccc2s1,0,.,.,.,.,.
O=c1c(O)cccc2cc(O)c(O)c(O)c12,25,-1,33*,-1,0,0
COCC(=O)Nc1ccc2c(c1)[C@H]1C[C@H](CC(=O)NCc3ccccc3OC)O[C@@H](CO)[C@H]1O2,-7,0,-1,-3,0,0
COC(=O)c1c(NC(=O)CSc2n[nH]c(N)n2)sc(C)c1C,-1,-3,.,.,.,.
COc1ccc(S(=O)(=O)Nc2ccc3c(c2)C(=O)N([C@@H](C)CO)C[C@@H](C)[C@H](CN(C)C(=O)Nc2cccc4ccccc24)OCCCC[C@@H](C)O3)cc1,4,.,.,-15,0,0
COc1ccc2c3c([nH]c2c1)[C@H](CO)N(C(=O)C1CCCCC1)CC31CCN(C(=O)NC(C)C)CC1,.,.,8,29*,0,0
CCCN(C(=O)C(NC(=O)c1ccccc1)C(C)C)c1c(N)n(Cc2ccccc2)c(=O)[nH]c1=O (stereo not given),6,6,-1,-10,0,0
CCOC(=O)C1=C(C)NC(SCC(N)=O)=C(C#N)C1c1cccs1 (stereo not given),0,.,.,.,.,.
C[C@H](CO)N1C[C@H](C)[C@H](CN(C)C(=O)Nc2ccc(C(F)(F)F)cc2)Oc2c(NC(=O)c3nc4ccccc4s3)cccc2C1=O,-1,.,4,?,-1,0
CC(=O)Nc1ccc(NC(=O)c2ccc(COc3ccccc3)cc2)cc1,-5,1,-1,14,0,0
Cc1nn(Cc2ccc(F)cc2)c2sc(C(=O)Nc3nccs3)cc12,6,22,-3,-7,0,44*
C[C@H](CO)N1C[C@H](C)[C@@H](CN(C)C(=O)Nc2cccc3ccccc23)Oc2ccc(N(C)C)cc2C1=O,-3,6,-1,34*,0,-1
CC(C)CC#Cc1ccc2c(c1)O[C@H](CN(C)Cc1cncnc1)[C@H](C)CN([C@H](C)CO)S2(=O)=O,9,.,-1,-3,-1,0
O=S(=O)(N[C@@H]1CC[C@@H](CCn2cc(-c3cccnc3)nn2)O[C@H]1CO)c1ccccc1,-11,.,16*,17,-1,0

# Screening data deposited in PubChem BioAssay by Broad Institute.
